# In PubChem BioAssay:
# Active and inactive are the calls of the source.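 Rule for the calls, unless noted: active = visual image review flags a hit and inhibition of aggregation exceeds 20%; inconclusive = visual hit but inhibition at or below 20%; inactive = no hit on visual image review.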
# Key:
# [1] = inhibitors of TNFa-induced NFkB p65 translocation, primary screen, imaging, HUVEC, MLSMR starter and 10KST1 sets (AID 438;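 active = inhibition above 20% together with a positive visual image hit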;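 note: compound added about 3h40 before a 20 min TNFalpha stimulation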;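 for inhibition: signal is the nuclear over cytoplasmic p65 intensity ratio per well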); details: HUVEC TNFa-induced p65 nuclear translocation; cell count: measured here: nuclei count (cytotoxicity indicator), at 2.08 µM; inhibition: at 2 µM, stronger effect = higher value, 0% TNFa-plus-vehicle, 100% no-TNFa wells
# [2] = inhibitors of mutant huntingtin aggregation, primary screen, imaging, exon1htt(103Q)mCFP cells, high-content imaging (AID 483); details: exon1htt(103Q)mCFP cell line, aggregate imaging, at 2 µM; inhibition of aggregation: stronger effect = higher value; nuclei count: measured here: cell count, toxicity;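 note: compound exposure lasted 3 days before fixation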;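 for nuclei count: percent of the per-plate median nuclei count of sample wells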
# [3] = inhibitors of E-selectin induction by TNFa, primary screen, imaging, HUVEC, immunofluorescence, MLSMR starter and 10KST1 sets (AID 487;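 active = visually confirmed hit in the image check and inhibition above 20%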;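 for inhibition: signal is fraction of cell area covered by stained E-selectin grains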;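 for nuclei count: 100% = median nuclei count of all wells on the same plate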); details: HUVEC TNFalpha-induced E-selectin immunofluorescence imaging, at 2 µM; inhibition: stronger effect = higher value; nuclei count: measured here: cell number, toxicity
# [4] = biological target: Voltage-gated potassium channel subunit beta-2 (Rattus norvegicus) (UniProt P62483); assay: KvBeta enzyme negative modulators, primary screen, biochemical, NADPH fluorescence (AID 622;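 active = fluorescence slope higher than the sample average by over 3 SD, cut at about -0.22 in these data, passing the limit was not always enough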;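 note: slope of raw intensity against log time taken from 70 to 1610 s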); details: recombinant KvBeta, 4-cyanobenzaldehyde reduction, at 10 µM, stronger effect = higher value
# Voltage-gated potassium channel subunit beta-2 (Rattus norvegicus), sequence (P62483 whole entry, looked up): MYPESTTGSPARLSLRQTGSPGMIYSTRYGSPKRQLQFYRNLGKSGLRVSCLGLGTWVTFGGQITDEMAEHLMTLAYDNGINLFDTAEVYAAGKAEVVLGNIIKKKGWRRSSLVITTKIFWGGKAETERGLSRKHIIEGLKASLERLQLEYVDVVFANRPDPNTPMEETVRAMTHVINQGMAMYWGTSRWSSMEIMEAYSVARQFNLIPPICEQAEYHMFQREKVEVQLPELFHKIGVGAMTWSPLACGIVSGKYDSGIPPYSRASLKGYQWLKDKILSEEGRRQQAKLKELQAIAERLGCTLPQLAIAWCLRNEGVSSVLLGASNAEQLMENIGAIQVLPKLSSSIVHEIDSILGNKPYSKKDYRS
# [5] = biological target: Voltage-gated potassium channel subunit beta-2 (Rattus norvegicus) (UniProt P62483); assay: KvBeta positive modulators, primary screen, biochemical, NADPH fluorescence (AID 623;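 active = NADPH fluorescence slope more negative than the mean of all samples by about 3 SD, 99.7% confidence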;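 note: fluorescence intensity change per second fitted from 20 to 320 s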); details: Recombinant KvBeta, NADPH fluorescence decrease slope, 10 min; at 10 µM; stronger effect = lower value
# [6] = biological target: Muscarinic acetylcholine receptor M4 (Homo sapiens) (UniProt P08173); assay: compounds altering M4/GIRK thallium flux, either direction, primary screen, M4 allosteric agonist project, cell-based, HEK293 M4/GIRK, BTC-AM (AID 625;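 active = fluorescence slope after compound addition differing from the mean of all tested samples at 99.7% confidence, mostly higher but some lower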;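 note: thallium influx through GIRK channels coupled to M4 in HEK293 cells with BTC-AM dye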); details: at 10 µM, actives lie on both sides
# Muscarinic acetylcholine receptor M4 (Homo sapiens), sequence (P08173 whole entry, looked up): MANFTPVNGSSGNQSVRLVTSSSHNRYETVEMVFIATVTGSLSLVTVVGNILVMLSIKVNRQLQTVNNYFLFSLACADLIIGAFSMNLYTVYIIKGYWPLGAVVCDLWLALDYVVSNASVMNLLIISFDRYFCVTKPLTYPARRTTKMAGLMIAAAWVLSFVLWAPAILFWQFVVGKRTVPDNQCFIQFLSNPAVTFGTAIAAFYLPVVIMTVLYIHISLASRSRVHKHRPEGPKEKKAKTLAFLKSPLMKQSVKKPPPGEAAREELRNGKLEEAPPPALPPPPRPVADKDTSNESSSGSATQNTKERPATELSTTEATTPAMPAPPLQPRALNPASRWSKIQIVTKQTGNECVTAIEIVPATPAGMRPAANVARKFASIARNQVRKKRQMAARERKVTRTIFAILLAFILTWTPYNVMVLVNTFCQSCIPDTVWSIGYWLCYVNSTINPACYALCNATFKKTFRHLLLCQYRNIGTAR
# Method in brief: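 assay system = HEK293 cells with M4 receptor and GIRK channels | medium = pH 7.3 thallium assay buffer | doses = 10 µM final, single point | timing = cells overnight at 37 °C, BTC-AM loading 1 h, reads 2 min total | signal = BTC-AM fluorescence, 1 Hz kinetic reads | read-out = post-addition slope, 15–24 s, of baseline-normalized fluorescence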
# [7] = inhibitors of Sendai virus-induced IRF3 signaling, primary screen, TLR/RLR signaling modifier project, cell-based, Sendai virus stimulus, luciferase, 10K MLSCN set (AID 602276;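 active = inhibition at or above 50% at 10 µM; inactive = inhibition below 50%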;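 note: firefly luciferase from ISG56 promoter only with Renilla not read in this screen; 0% = Sendai virus plus DMSO and 100% = medium plus DMSO without virus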); details: HEK293 RL24 IRF3 luciferase reporter, at 10 µM, stronger effect = higher value
# [8] = inhibitors of poly I:C-induced TLR3 signaling, primary screen, cell-based, poly I:C stimulus, luciferase, 10K MLSCN set (AID 602277;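 active = inhibition of the reporter signal at or above 50%; inactive = inhibition below 50%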); details: HEK293-TLR3 RL24 IRF3 luciferase reporter, at 10 µM, stronger effect = higher value
SMILES,cell count [1],inhibition [1],inhibition of aggregation [2],nuclei count [2],inhibition [3],nuclei count [3],fluorescence slope [4],NADPH fluorescence slope [5],fluorescence slope [6],inhibition [7],inhibition [8]
N#CCCn1cnc2ccccc21,332,5.6% (inactive),22.8% (inactive),99.2%,63.2% (active),132%,-0.564 (inactive),-2.5e-05 (inactive),0.0098 (inactive),-0.285% (inactive),3.23% (inactive)
O=C1CC(c2ccco2)CC(O)=C1C=NCCN1CCNCC1 (configuration not stated),315,-8.1% (inactive),-0.5% (inactive),114%,-35% (inactive),122%,-0.595 (inactive),9e-06 (inactive),0.00594 (inactive),22.6% (inactive),31.6% (inactive)
Cc1ccc(NC(=O)C2CCCNC2=O)nc1 (configuration not stated),265,-2.2% (inactive),5.8% (inactive),86.6%,-48.5% (inactive),82.2%,-0.448 (inactive),-4.9e-05 (inactive),0.00534 (inactive),2.07% (inactive),-1.11% (inactive)
CC1CCN(C(=O)c2ccc(C(=O)N3CCC(C)CC3)cc2)CC1,348,4.7% (inactive),2.4% (inactive),95.8%,33.2% (inactive),76.8%,-0.459 (inactive),-3e-05 (inactive),0.00464 (inactive),12.9% (inactive),12.8% (inactive)
CCCN1C2=C(C(=O)CCC2)C(c2ccc(O)c(Br)c2)C2=C1CCCC2=O,736,-30.6% (inactive),2% (inactive),97.2%,-7.3% (inactive),107%,-0.531 (inactive),-5.9e-05 (inactive),0.00464 (inactive),9.76% (inactive),17.2% (inactive)
CCOC(=O)c1[nH]c(C)c(C(=O)Nc2ccccc2F)c1C,637,-9.7% (inactive),-35.4% (inactive),48.5%,11.3% (inactive),94.5%,-0.435 (inactive),2.7e-05 (inactive),0.00822 (inactive),27.9% (inactive),-0.299% (inactive)
CCc1nnc(NC(=O)CSc2nc3ccccc3s2)s1,604,7.1% (inactive),-5.7% (inactive),100%,-44% (inactive),112%,-0.472 (inactive),-5.3e-05 (inactive),0.00516 (inactive),11.9% (inactive),12.6% (inactive)
